Measured values from different studies.
Lines come from different studies, so protocols differ.
CYP2A6: Cytochrome P450 2A6 (CYP2A6, Homo sapiens, UniProt P11509)
HTR1D: 5-hydroxytryptamine receptor 1D (HTR1D, Homo sapiens, UniProt P28221)
Slc6a4: Sodium-dependent serotonin transporter (Slc6a4, Rattus norvegicus, UniProt P31652)

COc1cc2c(cc1OC)C(=O)N(CCCCN1C(=O)/C(=N\NC(=S)N(C)C)c3ccccc31)CC2
EC50 (ATP-dependent translocase ABCB1 (ABCB1, Homo sapiens, UniProt P08183); transporter efflux, inhibitor, fluorescence; MDCK-MDR1): 11 µM

Cc1cnc(-c2ccc(-c3ccc(NC(=O)Nc4c(F)cc(F)cc4F)cc3F)c3c2C(=O)NC3)[nH]1
Kd (Tyrosine-protein kinase Yes (YES1, Homo sapiens, UniProt P07947); binding, competition with immobilised ligand): 0.31 µM

C#Cc1cccc(-c2cc(=O)c3ccccc3o2)c1
Ki (CYP2A6; enzyme activity, inhibitor; 6 min, pH 7.6): > 25 µM

O=C1c2ccccc2CCN1CCCCN1CCN(c2cccc(Cl)c2Cl)CC1
Ki (HTR1D; ligand displacement, radioligand): > 10 µM

CCCCN1CCC(COC(=O)c2ccc(N)c(OCF)c2)CC1
Ki (Mu-type opioid receptor (OPRM1, Homo sapiens, UniProt P35372); cell-free assay, radioligand): > 10 µM

C#Cc1ccc2oc(-c3ccccc3)cc(=O)c2c1
Ki (CYP2A6; enzyme activity, inhibitor; 6 min, pH 7.6): > 25 µM

O[C@H]1[C@H](n2cnc3c(NC(C4CCCCC4)C4CCCCC4)nc(Cl)nc32)[C@H]2C[C@@]2(CF)[C@H]1O
Ki (HTR1D; cell-free assay, radioligand): 1.99 µM

Cc1cc2nc3c(=O)[nH]c(=O)nc-3n(C[C@H](O)[C@H](O)[C@H](O)COP(=O)(O)OP(=O)(O)OC[C@H]3O[C@@H](n4cnc5c(N)ncnc54)[C@H](O)[C@@H]3O)c2cc1C
Kd (Far upstream element-binding protein 2 (KHSRP, Homo sapiens, UniProt Q92945); binding; lysate): 0.026 µM

CNC(=O)[C@@]12C[C@@H]1[C@@H](n1cnc3c(NC)nc(C#C[c-]4cccc4)nc31)[C@H](O)[C@@H]2O.[Fe+2].c1cc[cH-]c1
Ki (Adenosine receptor A3 (Mus musculus, UniProt Q61618); ligand displacement, radioligand; cell membranes): 0.00546 µM

Cc1occc(=S)c1O
Ki (Carbonic anhydrase 15 (Mus musculus, UniProt Q99N23); enzyme activity, inhibitor, stopped-flow): 3.1 µM

CN(C)c1ccc(C(CNC(=O)c2ccc(Br)cc2)N(C)C)cc1 (centres unmarked)
Ki (Slc6a4; ligand displacement, radioligand): 0.305 µM

Cc1cc2c(NC(=O)c3cccc(C(=O)O)c3)cccc2nn1
Kd (Bromodomain-containing protein 4, BD1 (BRD4, Homo sapiens, UniProt O60885); binding, competition with immobilised ligand): 41 µM

c1ccc(-n2nnnc2N2CCNCC2)cc1
Ki (Slc6a4; ligand displacement, radioligand): > 20 µM

C#Cc1cccc2oc(-c3ccccc3)cc(=O)c12
Ki (CYP2A6; enzyme activity, inhibitor; 6 min, pH 7.6): > 25 µM

CCCN1CCN(c2ccc(-c3cncc(Cl)c3N3CCC4(CCNC4=O)CC3)cc2)CC1
Kd (Glycogen synthase kinase-3 alpha (GSK3A, Homo sapiens, UniProt P49840); cell-free assay; lysate): 1.75 µM

Nc1nc2c(ncn2[C@@H]2O[C@H](COP(=O)(O)OP(=O)(O)O)[C@@H](OP(=O)(O)OP(=O)(O)O)[C@H]2O)c(=O)[nH]1
Kd (mpl (Escherichia coli, UniProt P37773); binding, ITC): 752 µM

O=c1cc(-c2ccccc2)oc2c1ccc1ccccc12
Ki (CYP2A6; enzyme activity, inhibitor; 6 min, pH 7.6): > 25 µM
